tested on: CCRF-CEM; assay: Growth inhibition of human CEM cells after 72 hrs by MTT assay; type: functional; conditions: not given
Procedure, shortened: (§1)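 Growth inhibition by MTT after 72 h incubation. Resistant sublines: LoVoDoxo and MCF-7 MDR were kept in 0.1 µg/mL doxorubicin; CEMVbl-100 was selected against vinblastine. GI50 given as mean ± SEM of three independent experiments. Resistance index is resistant-line GI50 over parental GI50.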

| SMILES | GI50 [µM] |
| --- | --- |
| Cc1cccc2c1[nH]c(=O)c1c3ccccc3cn21 | 2.9 |

tested on: NCI-H23; assay: Antitumor activity against human NCI-H23 cells; type: functional; conditions: not given
Procedure, shortened: (§2)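 Run by the NCI in its in vitro disease-oriented screen of about 60 human tumour cell lines. For each line it reports pGI50 (50% net growth inhibition), pTGI (total growth inhibition) and pLC50 (50% net cell death), each as –log molar concentration. Where an effect was not reached within the tested range, the highest tested concentration was used.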

| SMILES | GI50 [µM] | LC50 (50% net cell kill) [µM] |
| --- | --- | --- |
| Cc1cccc2c1[nH]c(=O)c1c3ccccc3cn21 | 17.4 | 87.1 |

same assay, conditions: read-out: pTGI (converted)

| SMILES | TGI [µM] |
| --- | --- |
| Cc1cccc2c1[nH]c(=O)c1c3ccccc3cn21 | 38.9 |

tested on: NCI-H460; assay: Antitumor activity against human NCI-H460 cells; type: functional; conditions: not given; procedure, shortened: as §2

| SMILES | GI50 [µM] |
| --- | --- |
| Cc1cccc2c1[nH]c(=O)c1c3ccccc3cn21 | 1.91 |

same assay, conditions: read-out: Log LC50 (the source's name) (converted)

| SMILES | CC50 [µM] |
| --- | --- |
| Cc1cccc2c1[nH]c(=O)c1c3ccccc3cn21 | 31.6 |

same assay, conditions: read-out: pTGI (converted)

| SMILES | TGI [µM] |
| --- | --- |
| Cc1cccc2c1[nH]c(=O)c1c3ccccc3cn21 | 10 |

tested on: NCI-H226; assay: Antitumor activity against human NCI-H226 cells; type: functional; conditions: not given; procedure, shortened: as §2

| SMILES | GI50 [µM] | LC50 (50% net cell kill) [µM] |
| --- | --- | --- |
| Cc1cccc2c1[nH]c(=O)c1c3ccccc3cn21 | 3.24 | > 100 |

same assay, conditions: read-out: pTGI (converted)

| SMILES | TGI [µM] |
| --- | --- |
| Cc1cccc2c1[nH]c(=O)c1c3ccccc3cn21 | 27.5 |

tested on: HT-29; assay: Antitumor activity against human HT29 cells; type: functional; conditions: not given; procedure, shortened: as §2

| SMILES | GI50 [µM] | LC50 [µM] |
| --- | --- | --- |
| Cc1cccc2c1[nH]c(=O)c1c3ccccc3cn21 | 2.19 | 36.3 |

same assay, conditions: read-out: pTGI (converted)

| SMILES | TGI [µM] |
| --- | --- |
| Cc1cccc2c1[nH]c(=O)c1c3ccccc3cn21 | 13.2 |

tested on: CCRF-CEM; assay: Antitumor activity against human CCRF-CEM cells; type: functional; conditions: not given; procedure, shortened: as §2

| SMILES | GI50 [µM] | LC50 [µM] |
| --- | --- | --- |
| Cc1cccc2c1[nH]c(=O)c1c3ccccc3cn21 | 1.2 | 74.1 |

same assay, conditions: read-out: pTGI (converted)

| SMILES | TGI [µM] |
| --- | --- |
| Cc1cccc2c1[nH]c(=O)c1c3ccccc3cn21 | 12.6 |

tested on: CCRF-CEM; assay: Growth inhibition of human vinblastine-resistant CEM cells after 72 hrs by MTT assay; type: functional; conditions: not given; procedure, shortened: as §1

| SMILES | GI50 [µM] |
| --- | --- |
| Cc1cccc2c1[nH]c(=O)c1c3ccccc3cn21 | 3 |

tested on: UACC-62; assay: Antitumor activity against human UACC62 cells; type: functional; conditions: not given
Procedure, shortened: (§3)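 NCI 60-cell-line screen. Parameters were GI50 (50% net growth inhibition), TGI and LC50, each reported as –log molar concentration. Where an effect was not reached within the tested range, the highest tested concentration was used in the calculation.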

| SMILES | GI50 [µM] | LC50 [µM] |
| --- | --- | --- |
| Cc1cccc2c1[nH]c(=O)c1c3ccccc3cn21 | 6.92 | 95.5 |

same assay, conditions: read-out: pTGI (converted)

| SMILES | TGI [µM] |
| --- | --- |
| Cc1cccc2c1[nH]c(=O)c1c3ccccc3cn21 | 28.2 |

tested on: U-251; assay: Antitumor activity against human U251 cells; type: functional; conditions: not given; procedure, shortened: as §3

| SMILES | GI50 [µM] |
| --- | --- |
| Cc1cccc2c1[nH]c(=O)c1c3ccccc3cn21 | 6.61 |

same assay, conditions: read-out: Log LC50 (the source's name) (converted)

| SMILES | CC50 [µM] |
| --- | --- |
| Cc1cccc2c1[nH]c(=O)c1c3ccccc3cn21 | 45.7 |

same assay, conditions: read-out: pTGI (converted)

| SMILES | TGI [µM] |
| --- | --- |
| Cc1cccc2c1[nH]c(=O)c1c3ccccc3cn21 | 19.5 |

tested on: ACHN; assay: Antitumor activity against human ACHN cells; type: functional; conditions: not given; procedure, shortened: as §2

| SMILES | GI50 [µM] | LC50 (50% net cell kill) [µM] |
| --- | --- | --- |
| Cc1cccc2c1[nH]c(=O)c1c3ccccc3cn21 | 4.07 | > 100 |

same assay, conditions: read-out: pTGI (converted)

| SMILES | TGI [µM] |
| --- | --- |
| Cc1cccc2c1[nH]c(=O)c1c3ccccc3cn21 | 22.4 |

tested on: SF-268; assay: Cell viability against human SF268 cells at 10 uM; type: functional; conditions: not given

| SMILES | Activity [%] |
| --- | --- |
| Cc1cccc2c1[nH]c(=O)c1c3ccccc3cn21 | 55 |

tested on: Hs-578T; assay: Antitumor activity against human HS578T cells; type: functional; conditions: not given; procedure, shortened: as §2

| SMILES | GI50 [µM] |
| --- | --- |
| Cc1cccc2c1[nH]c(=O)c1c3ccccc3cn21 | 21.9 |

same assay, conditions: read-out: Log LC50 (the source's name) (converted)

| SMILES | CC50 [µM] |
| --- | --- |
| Cc1cccc2c1[nH]c(=O)c1c3ccccc3cn21 | > 100 |

same assay, conditions: read-out: pTGI (converted)

| SMILES | TGI [µM] |
| --- | --- |
| Cc1cccc2c1[nH]c(=O)c1c3ccccc3cn21 | 64.6 |

tested on: T47D; assay: Antitumor activity against human T47D cells; type: functional; conditions: not given; procedure, shortened: as §3

| SMILES | GI50 [µM] | LC50 [µM] |
| --- | --- | --- |
| Cc1cccc2c1[nH]c(=O)c1c3ccccc3cn21 | 11.5 | > 100 |

same assay, conditions: read-out: pTGI (converted)

| SMILES | TGI [µM] |
| --- | --- |
| Cc1cccc2c1[nH]c(=O)c1c3ccccc3cn21 | 49 |

tested on: OVCAR-5; assay: Antitumor activity against human OVCAR5 cells; type: functional; conditions: not given; procedure, shortened: as §2

| SMILES | GI50 [µM] | LC50 (50% net cell death) [µM] |
| --- | --- | --- |
| Cc1cccc2c1[nH]c(=O)c1c3ccccc3cn21 | 17.8 | > 100 |

same assay, conditions: read-out: pTGI (converted)

| SMILES | TGI [µM] |
| --- | --- |
| Cc1cccc2c1[nH]c(=O)c1c3ccccc3cn21 | 66.1 |

tested on: BT-549; assay: Antitumor activity against human BT549 cells; type: functional; conditions: not given; procedure, shortened: as §2

| SMILES | GI50 [µM] | LC50 (50% net cell kill) [µM] |
| --- | --- | --- |
| Cc1cccc2c1[nH]c(=O)c1c3ccccc3cn21 | 12 | > 100 |

same assay, conditions: read-out: pTGI (converted)

| SMILES | TGI [µM] |
| --- | --- |
| Cc1cccc2c1[nH]c(=O)c1c3ccccc3cn21 | 58.9 |

tested on: SF-295; assay: Antitumor activity against human SF295 cells; type: functional; conditions: not given; procedure, shortened: as §2

| SMILES | GI50 [µM] |
| --- | --- |
| Cc1cccc2c1[nH]c(=O)c1c3ccccc3cn21 | 2.63 |

same assay, conditions: read-out: Log LC50 (the source's name) (converted)

| SMILES | CC50 [µM] |
| --- | --- |
| Cc1cccc2c1[nH]c(=O)c1c3ccccc3cn21 | > 100 |

same assay, conditions: read-out: pTGI (converted)

| SMILES | TGI [µM] |
| --- | --- |
| Cc1cccc2c1[nH]c(=O)c1c3ccccc3cn21 | 25.1 |

tested on: MOLT-4; assay: Antitumor activity against human MOLT4 cells; type: functional; conditions: not given; procedure, shortened: as §2

| SMILES | GI50 [µM] | LC50 [µM] |
| --- | --- | --- |
| Cc1cccc2c1[nH]c(=O)c1c3ccccc3cn21 | 1.82 | 20.9 |

same assay, conditions: read-out: pTGI (converted)

| SMILES | TGI [µM] |
| --- | --- |
| Cc1cccc2c1[nH]c(=O)c1c3ccccc3cn21 | 5.62 |

tested on: TK-10; assay: Antitumor activity against human TK10 cells; type: functional; conditions: not given; procedure, shortened: as §3

| SMILES | GI50 [µM] |
| --- | --- |
| Cc1cccc2c1[nH]c(=O)c1c3ccccc3cn21 | 26.9 |

same assay, conditions: read-out: Log LC50 (the source's name) (converted)

| SMILES | CC50 [µM] |
| --- | --- |
| Cc1cccc2c1[nH]c(=O)c1c3ccccc3cn21 | > 100 |

same assay, conditions: read-out: pTGI (converted)

| SMILES | TGI [µM] |
| --- | --- |
| Cc1cccc2c1[nH]c(=O)c1c3ccccc3cn21 | 87.1 |

tested on: UACC-257; assay: Antitumor activity against human UACC257 cells; type: functional; conditions: not given; procedure, shortened: as §3

| SMILES | GI50 [µM] | LC50 [µM] |
| --- | --- | --- |
| Cc1cccc2c1[nH]c(=O)c1c3ccccc3cn21 | 16.6 | > 100 |

same assay, conditions: read-out: pTGI (converted)

| SMILES | TGI [µM] |
| --- | --- |
| Cc1cccc2c1[nH]c(=O)c1c3ccccc3cn21 | 93.3 |

tested on: KM12; assay: Antitumor activity against human KM12 cells; type: functional; conditions: not given; procedure, shortened: as §2

| SMILES | GI50 [µM] | LC50 (50% net cell death) [µM] |
| --- | --- | --- |
| Cc1cccc2c1[nH]c(=O)c1c3ccccc3cn21 | 3.39 | > 100 |

same assay, conditions: read-out: pTGI (converted)

| SMILES | TGI [µM] |
| --- | --- |
| Cc1cccc2c1[nH]c(=O)c1c3ccccc3cn21 | 22.9 |

tested on: HOP-62; assay: Antitumor activity against human HOP62 cells; type: functional; conditions: not given; procedure, shortened: as §2

| SMILES | GI50 [µM] | LC50 (50% net cell death) [µM] |
| --- | --- | --- |
| Cc1cccc2c1[nH]c(=O)c1c3ccccc3cn21 | 3.55 | 51.3 |

same assay, conditions: read-out: pTGI (converted)

| SMILES | TGI [µM] |
| --- | --- |
| Cc1cccc2c1[nH]c(=O)c1c3ccccc3cn21 | 15.1 |

tested on: OVCAR-8; assay: Antitumor activity against human OVCAR8 cells; type: functional; conditions: not given; procedure, shortened: as §2

| SMILES | GI50 [µM] | LC50 (50% net cell death) [µM] |
| --- | --- | --- |
| Cc1cccc2c1[nH]c(=O)c1c3ccccc3cn21 | 3.55 | > 100 |

same assay, conditions: read-out: pTGI (converted)

| SMILES | TGI [µM] |
| --- | --- |
| Cc1cccc2c1[nH]c(=O)c1c3ccccc3cn21 | > 100 |

tested on: SW-620; assay: Antitumor activity against human SW620 cells; type: functional; conditions: not given; procedure, shortened: as §3

| SMILES | GI50 [µM] |
| --- | --- |
| Cc1cccc2c1[nH]c(=O)c1c3ccccc3cn21 | 5.75 |

same assay, conditions: read-out: Log LC50 (the source's name) (converted)

| SMILES | CC50 [µM] |
| --- | --- |
| Cc1cccc2c1[nH]c(=O)c1c3ccccc3cn21 | 42.7 |

same assay, conditions: read-out: pTGI (converted)

| SMILES | TGI [µM] |
| --- | --- |
| Cc1cccc2c1[nH]c(=O)c1c3ccccc3cn21 | 17.8 |

tested on: MCF7; assay: Growth inhibition of human multidrug-resistant MCF7 cells after 72 hrs by MTT assay; type: functional; conditions: MCF7, 72 h; procedure, shortened: as §1

| SMILES | GI50 [µM] |
| --- | --- |
| Cc1cccc2c1[nH]c(=O)c1c3ccccc3cn21 | 8.1 |

tested on: SR; assay: Antitumor activity against human SR cells; type: functional; conditions: not given; procedure, shortened: as §3

| SMILES | GI50 [µM] | LC50 [µM] |
| --- | --- | --- |
| Cc1cccc2c1[nH]c(=O)c1c3ccccc3cn21 | 1.55 | 12.6 |

same assay, conditions: read-out: pTGI (converted)

| SMILES | TGI [µM] |
| --- | --- |
| Cc1cccc2c1[nH]c(=O)c1c3ccccc3cn21 | 4.17 |
